Results of several laboratories.
Protocols differ between the studies behind these lines.
CDK4 with cyclin D1: Cyclin-dependent kinase 4, with cyclin D1 (CDK4, Homo sapiens, UniProt P11802)
CDK4: Cyclin-dependent kinase 4 (CDK4, Homo sapiens, UniProt P11802)
CDK4 with cyclin D3: Cyclin-dependent kinase 4, with cyclin D3 (CDK4, Homo sapiens, UniProt P11802)

Structure (SMILES)	target	read-out	method	tested at	remaining binding [%]
CS(=O)(=O)NCC[C@H](NC(=O)c1cncc2c1cnn2-c1ccc(F)cc1)c1ccnc(S(C)(=O)=O)c1	CDK4 with cyclin D1	cell-free assay	competition with immobilised ligand	1 µM	100
Nc1ncc2c(n1)-c1c([nH]c3ccc(C#CC4CC4)cc13)CCCC2	CDK4	binding	competition with immobilised ligand	1 µM	84
c1cnn2ncc(-c3ccnc(N4CCC45COC5)n3)c2c1	CDK4 with cyclin D3	binding		1 µM	68
COc1cnc(Nc2cccc(S(N)(=O)=O)c2)nc1N1CCN(c2ccccc2)CC1	CDK4 with cyclin D1	binding	competition with immobilised ligand	1 µM	78
O=C(Nc1c[nH]nc1C(=O)NC1CCNCC1)c1cc(F)cc(F)c1	CDK4	binding	competition with immobilised ligand	1 µM	100
O=C(c1ccc(Nc2ncc(Cl)c(-c3ccc(Cl)s3)n2)cc1)N1CCC(N2CCCC2)CC1	CDK4 with cyclin D3	binding	competition with immobilised ligand	1 µM	0.9
c1cncc(-c2cccc(Nc3nccc(NC4CCCCC4)n3)c2)c1	CDK4	binding	competition with immobilised ligand	10 µM	100
Cc1c(NC(=O)c2cc(C(N)=O)nc3cc(F)ccc23)c(C(F)(F)F)nn1Cc1ccc(C#N)cc1	CDK4 with cyclin D3	cell-free assay	competition with immobilised ligand	1 µM	81
O=C(NCCCN1CCOCC1)c1ccc(Nc2nccc(-c3cc4ccccc4s3)n2)cc1	CDK4 with cyclin D1	binding	competition with immobilised ligand	1 µM	83
CNC(=O)[C@@H]1CC[C@@H](n2c(-c3ccc4cnccc4c3)nc3ccc(C(=O)NCc4cccc(C(N)=O)c4)cc32)C1	CDK4 with cyclin D1	binding	competition with immobilised ligand	1 µM	100
CN(C)c1nccc(-c2cnc3ncccn23)n1	CDK4 with cyclin D1	binding		1 µM	51
O=C(c1ccc(Nc2ncc(Cl)c(-c3cc4ccccc4s3)n2)cc1)N1CCC(N2CCCC2)CC1	CDK4 with cyclin D1	binding	competition with immobilised ligand	1 µM	3.6
CCCOc1ccc([C@@H]2[C@@H](C(=O)O)[C@H](c3ccc4c(c3)OCO4)CN2CC(=O)Nc2c(CC)cccc2CC)cc1	CDK4	cell-free assay	competition with immobilised ligand	1 µM	84
CN(C)c1nccc(-c2cnn3ncccc23)n1	CDK4	binding		1 µM	92
CC(=O)c1c(NS(C)(=O)=O)c2cc(-c3ccc(Cl)cc3)c(-c3ccc(Cl)cc3Cl)nc2n(C)c1=O	CDK4 with cyclin D1	cell-free assay	competition with immobilised ligand	1 µM	100
C[C@@H]1CCN(c2nccc(-c3cnn4ncccc34)n2)C1	CDK4 with cyclin D3	binding		1 µM	76
O=C(NC[C@@H]1[C@H]2CN(C(=O)OCc3cc(C(F)(F)F)cc(C(F)(F)F)c3)C[C@@H]12)c1ccc2[nH]nnc2c1	CDK4 with cyclin D1	cell-free assay	competition with immobilised ligand	1 µM	100
C[C@@H](c1ccc(-n2cnc3c(N)ncnc32)cc1)N1CCc2nn(C)c(Cc3ccccc3)c2C1=O	CDK4 with cyclin D3	binding	competition with immobilised ligand	0.1 µM	68
CN(C)CC#Cc1ccc(OCCCc2sc(N3CCc4cccc(C(=O)Nc5nc6ccccc6s5)c4C3)nc2C(=O)O)c(F)c1	CDK4 with cyclin D3	cell-free assay	competition with immobilised ligand	1 µM	100
COc1ccnn2ncc(-c3ccnc(N(C)C)n3)c12	CDK4 with cyclin D1	binding		1 µM	97
